According to ChEMBL document CHEMBL1132488, “On the bioactive conformation of NAN-190 (1) and MP3022 (2), 5-HT(1A) receptor antagonists” (J Med Chem, 1999):
Each block holds one molecule with its values, some of them ahead of it.

How the values were obtained:
[1] = target: T1, 5-hydroxytryptamine receptor 1A (Rattus norvegicus, UniProt P19327); experiment: Ability to displace [3H]8-OH-DPAT from 5-hydroxytryptamine 1A receptor
T1 sequence (P19327 whole entry): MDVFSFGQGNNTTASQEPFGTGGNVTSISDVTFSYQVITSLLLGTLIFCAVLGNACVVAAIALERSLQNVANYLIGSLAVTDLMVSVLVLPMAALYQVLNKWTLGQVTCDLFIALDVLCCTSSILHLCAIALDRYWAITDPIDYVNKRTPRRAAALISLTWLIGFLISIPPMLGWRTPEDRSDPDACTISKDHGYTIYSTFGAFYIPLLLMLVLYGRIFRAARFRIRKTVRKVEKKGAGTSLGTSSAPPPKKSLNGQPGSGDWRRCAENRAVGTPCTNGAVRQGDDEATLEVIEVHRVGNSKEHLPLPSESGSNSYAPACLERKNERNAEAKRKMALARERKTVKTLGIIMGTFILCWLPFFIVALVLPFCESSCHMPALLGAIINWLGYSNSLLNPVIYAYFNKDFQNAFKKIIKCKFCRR
Summary of the method: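 Rat hippocampal membranes, [3H]8-OH-DPAT radioligand. Ki from at least three competition experiments, each with 10–14 drug concentrations run in triplicate. Ki calculated with the Cheng–Prusoff equation.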

Rattus norvegicus [2] = organism: Rattus norvegicus; experiment: Dose Inducing behavioral syndrome(FT: forepaw treading) by the compound in reserpine pretreated rats; format: functional
Summary of the method: (§1)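 Male Wistar rats (260–300 g), groups of 6, given reserpine 1 mg/kg sc 18 h before test. Compounds given ip as 1% Tween 80 suspension. FBP and FT rated 0–3 in 45-s sessions every 3 min, starting 3 min after dosing. Score summed over 5 periods (max 15 per symptom). Mean ± SEM; Newman–Keuls test.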

Rattus norvegicus [3] = organism: Rattus norvegicus; experiment: Dose Inducing behavioral syndrome(FBP: flat body posture) by the compound in reserpine pretreated rats; format: functional; summary of the method: as §1
Rattus norvegicus [4] = organism: Rattus norvegicus; experiment: Effective dose of the required to inhibit symptoms produced by 8-OH-DPAT; format: functional
Summary of the method: (§2)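 Reserpinized male Wistar rats (reserpine 1 mg/kg sc, 18 h before), groups of 6. Compound given ip in 1% Tween 80 60 min before 8-OH-DPAT 5 mg/kg sc. FBP/FT rated 0–3 at 3, 6, 9, 12 and 15 min after agonist, summed (max 15). Mean ± SEM; Newman–Keuls test; ED50 with range.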

Rattus norvegicus [5] = organism: Rattus norvegicus; experiment: Effect on 8-OH-DAPT- induced behavioral syndrome(FT: forepaw treading) by the compound in reserpine pretreated rats at a dose of 16; FT mean score; format: functional; summary of the method: as §2
Rattus norvegicus [6] = organism: Rattus norvegicus; experiment: Effect on 8-OH-DAPT- induced behavioral syndrome(FT: forepaw treading) by the compound in reserpine pretreated rats at a dose of 32; FT mean score; format: functional; summary of the method: as §2
Rattus norvegicus [7] = organism: Rattus norvegicus; experiment: Effect on 8-OH-DAPT- induced behavioral syndrome(FBP: flat body posture) by the compound in reserpine pretreated rats at a dose of 16; FBP mean score; format: functional; summary of the method: as §2
Rattus norvegicus [8] = organism: Rattus norvegicus; experiment: Effect on 8-OH-DAPT- induced behavioral syndrome(FT: forepaw treading) by the compound in reserpine pretreated rats at a dose of 8; FT mean score; format: functional; summary of the method: as §2
Rattus norvegicus [9] = organism: Rattus norvegicus; experiment: Induction of behavioral syndrome(FT: forepaw treading) by the compound in reserpine pretreated rats at a dose of 16; FT mean score; format: functional
Summary of the method: (§3)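 Male Wistar rats (260–300 g) were given reserpine 1 mg/kg sc in saline 18 h before testing. Test compound was then given alone ip as a 1% Tween 80 suspension (2 mL/kg). FBP and FT were each scored 0–3 and summed (maximum 15). n=6 per group; mean ± SEM; Newman–Keuls test.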

Rattus norvegicus [10] = organism: Rattus norvegicus; experiment: Induction of behavioral syndrome(FT: forepaw treading) by the compound in reserpine pretreated rats at a dose of 32; FT mean score; format: functional; summary of the method: as §3
Rattus norvegicus [11] = organism: Rattus norvegicus; experiment: Induction of behavioral syndrome(FT: forepaw treading) by the compound in reserpine pretreated rats at a dose of 8; FT mean score; format: functional; summary of the method: as §3
Rattus norvegicus [12] = organism: Rattus norvegicus; experiment: Effect on 8-OH-DAPT- induced behavioral syndrome(FBP: flat body posture) by the compound in reserpine pretreated rats at a dose of 8; FBP mean score; format: functional; summary of the method: as §2
Rattus norvegicus [13] = organism: Rattus norvegicus; experiment: Induction of behavioral syndrome(FBP: flat body posture) by the compound in reserpine pretreated rats at a dose of 16; FBP mean score; format: functional; summary of the method: as §1
Rattus norvegicus [14] = organism: Rattus norvegicus; experiment: Induction of behavioral syndrome(FBP: flat body posture) by the compound in reserpine pretreated rats at a dose of 32; FBP mean score; format: functional; summary of the method: as §3
Rattus norvegicus [15] = organism: Rattus norvegicus; experiment: Induction of behavioral syndrome(FBP: flat body posture) by the compound in reserpine pretreated rats at a dose of 8; FBP mean score; format: functional; summary of the method: as §3
Rattus norvegicus [16] = experiment: Effect on 8-OH-DPAT-Induced LLR(lower lip retraction) in rats at a dose of 32 mg/kg; format: functional
Summary of the method: (§4)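 Male Wistar rats, groups of 6. Compound given ip in 1% Tween 80 45 min before 8-OH-DPAT 1 mg/kg sc. Lower incisor visibility scored 0/0.5/1 at 15, 30 and 45 min after agonist, summed (max 3). Mean ± SEM; Newman–Keuls test; ED50 with range.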

Rattus norvegicus [17] = experiment: Induction of LLR(lower lip retraction) by the compound in rat at a dose of 8 mg/kg; LLR score; format: functional
Summary of the method: (§5)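 Male Wistar rats, groups of 6, given compound alone ip as 1% Tween 80 suspension. Lower incisor visibility scored 0/0.5/1 at 15, 30 and 45 min after dosing, summed (max 3 per rat). Mean ± SEM versus vehicle, Newman–Keuls test; ED50 with range.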

Rattus norvegicus [18] = experiment: Effect on 8-OH-DPAT-Induced LLR(lower lip retraction) in rats at a dose of 16 mg/kg; format: functional; summary of the method: as §4
Rattus norvegicus [19] = experiment: Effect on 8-OH-DPAT-Induced LLR(lower lip retraction) in rats at a dose of 8 mg/kg; format: functional; summary of the method: as §4
Rattus norvegicus [20] = organism: Rattus norvegicus; experiment: Effect on 8-OH-DAPT- induced behavioral syndrome(FBP: flat body posture) by the compound in reserpine pretreated rats at a dose of 32; FBP mean score; format: functional; summary of the method: as §2
Rattus norvegicus [21] = experiment: Induction of LLR(lower lip retraction) by the compound in rats at a dose of 16 mg/kg; format: functional; summary of the method: as §5
Rattus norvegicus [22] = experiment: Induction of LLR(lower lip retraction) by the compound in rats at a dose of 32 mg/kg; format: functional; summary of the method: as §5
Rattus norvegicus [23] = organism: Rattus norvegicus; experiment: Effect on 8-OH-DAPT- induced behavioral syndrome(FT: forepaw treading) by the compound in reserpine pretreated rats at a dose of 16; format: functional; summary of the method: as §2
Rattus norvegicus [24] = organism: Rattus norvegicus; experiment: Effect on 8-OH-DAPT- induced behavioral syndrome(FT: forepaw treading) by the compound in reserpine pretreated rats at a dose of 4; FT mean score; format: functional; summary of the method: as §2
Rattus norvegicus [25] = organism: Rattus norvegicus; experiment: Effect on 8-OH-DAPT- induced behavioral syndrome(FBP: flat body posture) by the compound in reserpine pretreated rats at a dose of 4; FBP mean score; format: functional; summary of the method: as §2
Rattus norvegicus [26] = organism: Rattus norvegicus; experiment: Induction of behavioral syndrome(FT: forepaw treading) by the compound in reserpine pretreated rats at a dose of 4; FT mean score; format: functional; summary of the method: as §3
Rattus norvegicus [27] = organism: Rattus norvegicus; experiment: Induction of behavioral syndrome(FBP: flat body posture) by the compound in reserpine pretreated rats at a dose of 4; FBP mean score; format: functional; summary of the method: as §3
Rattus norvegicus [28] = organism: Rattus norvegicus; experiment: Induction of behavioral syndrome(FBP: flat body posture) by the compound in reserpine pretreated rats at a dose of 8; format: functional; summary of the method: as §3
Rattus norvegicus [29] = experiment: Induction of LLR(lower lip retraction) by the compound in rats at a dose of 16 mg/kg; LLR score; format: functional; summary of the method: as §5
Rattus norvegicus [30] = experiment: Induction of LLR(lower lip retraction) by the compound in rats at a dose of 4 mg/kg; LLR score; format: functional; summary of the method: as §5
Rattus norvegicus [31] = experiment: Induction of LLR(lower lip retraction) by the compound in rats at a dose of 8 mg/kg; LLR score; format: functional; summary of the method: as §5
Rattus norvegicus [32] = organism: Rattus norvegicus; experiment: Effective dose required to induce LLR(lower lip retraction); format: functional; summary of the method: as §5

Ki [1]: 34 nM
SMILES: O=C1c2ccccc2C(=O)N1C1CCC(N2CCc3ccccc3C2)CC1 (stereo unspecified)
ED50 (Rattus norvegicus [2]): 13.5 mg/kg
ED50 (Rattus norvegicus [3]): > 32 mg/kg
ED50 (Rattus norvegicus [4]): > 32 mg/kg
FT mean score (Rattus norvegicus [5]): 5.7
FT mean score (Rattus norvegicus [6]): 4.3
FBP mean score (Rattus norvegicus [7]): 10.3
FT mean score (Rattus norvegicus [8]): 7.5
FT mean score (Rattus norvegicus [9]): 0.1
FT mean score (Rattus norvegicus [10]): 0.1
FT mean score (Rattus norvegicus [11]): 0.1
FBP mean score (Rattus norvegicus [12]): 11
FBP mean score (Rattus norvegicus [13]): 0.5
FBP mean score (Rattus norvegicus [14]): 0.3
FBP mean score (Rattus norvegicus [15]): 0.3
LLR score (Rattus norvegicus [16]): 2.3
LLR score (Rattus norvegicus [17]): 0.1
LLR score (Rattus norvegicus [18]): 2.5
LLR score (Rattus norvegicus [19]): 2.3
FBP mean score (Rattus norvegicus [20]): 11.8
LLR score (Rattus norvegicus [21]): 0.2
LLR score (Rattus norvegicus [22]): 0.3

Ki [1]: 47 nM
SMILES: COc1ccccc1N1CCN(C2CCCC(n3nnc4ccccc43)C2)CC1 (stereo unspecified)
ED50 (Rattus norvegicus [2]): 7 mg/kg
ED50 (Rattus norvegicus [3]): 11 mg/kg
FT mean score (Rattus norvegicus [23]): 0.8
FT mean score (Rattus norvegicus [24]): 9.6
FBP mean score (Rattus norvegicus [7]): 6.2
FBP mean score (Rattus norvegicus [25]): 12.5
FT mean score (Rattus norvegicus [8]): 3.5
FT mean score (Rattus norvegicus [9]): 0.1
FT mean score (Rattus norvegicus [26]): 0.1
FT mean score (Rattus norvegicus [11]): 0.3
FBP mean score (Rattus norvegicus [12]): 7
FBP mean score (Rattus norvegicus [13]): 1
FBP mean score (Rattus norvegicus [27]): 0.6
FBP mean score (Rattus norvegicus [28]): 0.5
LLR score (Rattus norvegicus [29]): 1.6
LLR score (Rattus norvegicus [30]): 0.9
LLR score (Rattus norvegicus [31]): 1.3
ED50 (Rattus norvegicus [32]): 8 mg/kg
